Experimental data taken from ChEMBL document CHEMBL2375290, “Nonclassical antifolates, part 3: synthesis, biological evaluation and molecular modeling study of some new 2-heteroarylthio-quinazolin-4-ones” (Eur J Med Chem, 2013).
Converted amounts (≈) assume the structure as drawn.

What was measured:
[1] = test system: LOX IMVI; assay: Cytotoxicity against human LOXIMVI cells at 10 uM after 48 hrs by coulter counter analysis; type: functional; settings: read-out: GI
[2] = test system: MDA-MB-435; assay: Cytotoxicity against human MDA-MB-435 cells at 10 uM after 48 hrs by coulter counter analysis; type: functional; settings: MDA-MB-435, 48 h, read-out: GI
[3] = test system: OVCAR-4; assay: Cytotoxicity against human OVCAR4 cells at 10 uM after 48 hrs by coulter counter analysis; type: functional; settings: OVCAR-4, 48 h, read-out: GI
[4] = test system: CCRF-CEM; assay: Cytotoxicity against human CCRF-CEM cells at 10 uM after 48 hrs by coulter counter analysis; type: functional; settings: read-out: GI
[5] = test system: Hs-578T; assay: Cytotoxicity against human Hs578T cells at 10 uM after 48 hrs by coulter counter analysis; type: functional; settings: read-out: GI
[6] = test system: SK-MEL-5; assay: Cytotoxicity against human SK-MEL-5 cells at 10 uM after 48 hrs by coulter counter analysis; type: functional; settings: SK-MEL-5, 48 h, read-out: GI
[7] = test system: Pseudomonas aeruginosa; assay: Antimicrobial activity against Pseudomonas aeruginosa at 200 ug after 24 hrs by agar disc diffusion method; type: functional; settings: read-out: DIZ
[8] = test system: MDA-MB-231; assay: Cytotoxicity against human MDA-MB-231 cells at 10 uM after 48 hrs by coulter counter analysis; type: functional; settings: MDA-MB-231, 48 h, read-out: GI
[9] = test system: Micrococcus luteus; assay: Antimicrobial activity against Micrococcus luteus at 200 ug after 24 hrs by agar disc diffusion method; type: functional; settings: read-out: DIZ
[10] = test system: SN12C; assay: Cytotoxicity against human SN12C cells at 10 uM after 48 hrs by coulter counter analysis; type: functional; settings: read-out: GI
[11] = test system: SR; assay: Cytotoxicity against human SR cells at 10 uM after 48 hrs by coulter counter analysis; type: functional; settings: read-out: GI
[12] = test system: MOLT-4; assay: Cytotoxicity against human MOLT4 cells at 10 uM after 48 hrs by coulter counter analysis; type: functional; settings: MOLT-4, 48 h, read-out: GI
[13] = test system: A549; assay: Cytotoxicity against human A549/ATCC cells at 10 uM after 48 hrs by coulter counter analysis; type: functional; settings: A549, 48 h, read-out: GI
[14] = test system: SF-295; assay: Cytotoxicity against human SF295 cells at 10 uM after 48 hrs by coulter counter analysis; type: functional; settings: SF-295, 48 h, read-out: GI
[15] = test system: Bacillus subtilis; assay: Antimicrobial activity against Bacillus subtilis at 200 ug after 24 hrs by agar disc diffusion method; type: functional; settings: read-out: DIZ
[16] = test system: Staphylococcus aureus; assay: Antimicrobial activity against Staphylococcus aureus at 200 ug after 24 hrs by agar disc diffusion method; type: functional; settings: read-out: DIZ
[17] = test system: IGROV-1; assay: Cytotoxicity against human IGROV1 cells at 10 uM after 48 hrs by coulter counter analysis; type: functional; settings: IGROV-1, 48 h, read-out: GI
[18] = test system: CAKI-1; assay: Cytotoxicity against human Caki1 cells at 10 uM after 48 hrs by coulter counter analysis; type: functional; settings: CAKI-1, 48 h, read-out: GI
[19] = test system: NCI-H23; assay: Cytotoxicity against human NCI-H23 cells at 10 uM after 48 hrs by coulter counter analysis; type: functional; settings: NCI-H23, 48 h, read-out: GI
[20] = test system: SNB-19; assay: Cytotoxicity against human SNB19 cells at 10 uM after 48 hrs by coulter counter analysis; type: functional; settings: SNB-19, 48 h, read-out: GI
[21] = test system: PC-3; assay: Cytotoxicity against human PC3 cells at 10 uM after 48 hrs by coulter counter analysis; type: functional; settings: PC-3, 48 h, read-out: GI
[22] = test system: Staphylococcus aureus; assay: Antimicrobial activity against Staphylococcus aureus after 24 hrs by micro-dilution susceptibility method; type: functional
How it was run: (§1)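 Broth microdilution in Müller-Hinton broth against S. aureus IFO 3060, B. subtilis IFO 3007, E. coli IFO 3301 and P. aeruginosa IFO 3448. These are the same standard strains used in the disc-diffusion primary screen. Compounds were solubilized in DMSO. MIC recorded as the minimal inhibitory concentration.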

[23] = test system: HL-60(TB); assay: Cytotoxicity against human HL-60(TB) cells at 10 uM after 48 hrs by coulter counter analysis; type: functional; settings: HL-60, 48 h, read-out: GI
[24] = Cytotoxicity against human EKVX cells at 10 uM after 48 hrs by coulter counter analysis; type: functional; settings: read-out: GI
[25] = Cytotoxicity against human NCI-ADR-RES cells at 10 uM after 48 hrs by coulter counter analysis; type: functional; settings: read-out: GI
[26] = biological target: T1, Dihydrofolate reductase (Bos taurus, UniProt P00376); assay: Inhibition of bovine DHFR after 2 mins by spectrophotometry
T1 sequence (P00376 whole entry): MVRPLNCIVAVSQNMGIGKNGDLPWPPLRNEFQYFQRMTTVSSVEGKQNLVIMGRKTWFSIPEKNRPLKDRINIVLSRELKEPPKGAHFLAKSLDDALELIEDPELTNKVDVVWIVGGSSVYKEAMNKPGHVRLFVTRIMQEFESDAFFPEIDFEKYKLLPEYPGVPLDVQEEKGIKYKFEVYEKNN

[27] = test system: RXF 393; assay: Cytotoxicity against human RXF393 cells at 10 uM after 48 hrs by coulter counter analysis; type: functional; settings: RXF 393, 48 h, read-out: GI
[28] = test system: NCI-H522; assay: Cytotoxicity against human NCI-H522 cells at 10 uM after 48 hrs by coulter counter analysis; type: functional; settings: NCI-H522, 48 h, read-out: GI
[29] = test system: UO-31; assay: Cytotoxicity against human UO31 cells at 10 uM after 48 hrs by coulter counter analysis; type: functional; settings: UO-31, 48 h, read-out: GI
[30] = test system: Bacillus subtilis; assay: Antimicrobial activity against Bacillus subtilis after 24 hrs by micro-dilution susceptibility method; type: functional; how it was run: as §1
[31] = test system: Escherichia coli; assay: Antimicrobial activity against Escherichia coli at 200 ug after 24 hrs by agar disc diffusion method; type: functional; settings: read-out: DIZ
[32] = test system: MCF7; assay: Cytotoxicity against human MCF7 cells at 10 uM after 48 hrs by coulter counter analysis; type: functional; settings: MCF7, 48 h, read-out: GI
[33] = test system: RPMI-8226; assay: Cytotoxicity against human RPMI8226 cells at 10 uM after 48 hrs by coulter counter analysis; type: functional; settings: RPMI-8226, 48 h, read-out: GI
[34] = test system: UACC-62; assay: Cytotoxicity against human UACC62 cells at 10 uM after 48 hrs by coulter counter analysis; type: functional; settings: UACC-62, 48 h, read-out: GI
[35] = test system: Malme-3M; assay: Cytotoxicity against human MALME-3M cells at 10 uM after 48 hrs by coulter counter analysis; type: functional; settings: read-out: GI
[36] = test system: SNB-75; assay: Cytotoxicity against human SNB75 cells at 10 uM after 48 hrs by coulter counter analysis; type: functional; settings: SNB-75, 48 h, read-out: GI
[37] = test system: T47D; assay: Cytotoxicity against human T47D cells at 10 uM after 48 hrs by coulter counter analysis; type: functional; settings: read-out: GI
[38] = test system: NCI-H226; assay: Cytotoxicity against human NCI-H226 cells at 10 uM after 48 hrs by coulter counter analysis; type: functional; settings: NCI-H226, 48 h, read-out: GI
[39] = test system: A498; assay: Cytotoxicity against human A498 cells at 10 uM after 48 hrs by coulter counter analysis; type: functional; settings: A498, 48 h, read-out: GI
[40] = test system: Escherichia coli; assay: Antimicrobial activity against Escherichia coli after 24 hrs by micro-dilution susceptibility method

Structure (SMILES)	inhibition of growth at 10 µM [1] [%]	inhibition of growth at 10 µM [2] [%]	inhibition of growth at 10 µM [3] [%]	inhibition of growth at 10 µM [4] [%]	inhibition of growth at 10 µM [5] [%]	inhibition of growth at 10 µM [6] [%]	zone of inhibition at 200 µg/disc [7] [mm]	inhibition of growth at 10 µM [8] [%]	zone of inhibition at 200 µg/disc [9] [mm]	inhibition of growth at 10 µM [10] [%]	inhibition of growth at 10 µM [11] [%]	inhibition of growth at 10 µM [12] [%]	inhibition of growth at 10 µM [13] [%]	inhibition of growth at 10 µM [14] [%]	zone of inhibition at 200 µg/disc [15] [mm]	zone of inhibition at 200 µg/disc [16] [mm]	MIC [22] [µg/mL]	IC50 [26] [µM]	MIC [30] [µg/mL]	zone of inhibition at 200 µg/disc [31] [mm]	other results
Nc1ncc(Sc2nc3ccc(Cl)cc3c(=O)n2-c2ccccc2)s1	11.2	< 10	< 10	< 10	< 10	< 10	8	21.5	14	< 10	29.1	< 10	< 10	< 10	22	18	8 (≈ 20.7 µM)	4	4 (≈ 10.3 µM)	8	inhibition of growth at 10 µM [17]: < 10%; inhibition of growth at 10 µM [18]: 24.1%; inhibition of growth at 10 µM [19]: 10.9%; inhibition of growth at 10 µM [20]: < 10%; inhibition of growth at 10 µM [21]: 10.2%; inhibition of growth at 10 µM [23]: < 10%; inhibition of growth at 10 µM [24]: 12.9%; inhibition of growth at 10 µM [25]: < 10%; inhibition of growth at 10 µM [27]: < 10%; inhibition of growth at 10 µM [28]: 14%; inhibition of growth at 10 µM [29]: < 10%; inhibition of growth at 10 µM [32]: 19%; inhibition of growth at 10 µM [33]: < 10%; inhibition of growth at 10 µM [34]: < 10%; inhibition of growth at 10 µM [35]: < 10%; inhibition of growth at 10 µM [36]: < 10%; inhibition of growth at 10 µM [37]: 19.1%; inhibition of growth at 10 µM [38]: 25.7%; inhibition of growth at 10 µM [39]: < 10%
COc1cc2nc(Sc3cc([N+](=O)[O-])ccc3C(=O)O)n(-c3ccccc3)c(=O)c2cc1OC							8		8						20	18	8 (≈ 16.7 µM)	10	4 (≈ 8.34 µM)	22	MIC [40]: 2 µg/mL (≈ 4.17 µM)
Cc1ccc2nc(Sc3ncccc3C(=O)O)n(-c3ccccc3)c(=O)c2c1	< 10	< 10	< 10	< 10	< 10	< 10	12	< 10	14	< 10	< 10	< 10	< 10	< 10	22	20	4 (≈ 10.3 µM)	8	4 (≈ 10.3 µM)	16	inhibition of growth at 10 µM [17]: < 10%; inhibition of growth at 10 µM [18]: 13.1%; inhibition of growth at 10 µM [19]: < 10%; inhibition of growth at 10 µM [20]: < 10%; inhibition of growth at 10 µM [21]: 11.7%; inhibition of growth at 10 µM [23]: < 10%; inhibition of growth at 10 µM [24]: < 10%; inhibition of growth at 10 µM [25]: < 10%; inhibition of growth at 10 µM [27]: < 10%; inhibition of growth at 10 µM [28]: < 10%; inhibition of growth at 10 µM [29]: 12.1%; inhibition of growth at 10 µM [32]: < 10%; inhibition of growth at 10 µM [33]: 10.4%; inhibition of growth at 10 µM [34]: < 10%; inhibition of growth at 10 µM [35]: < 10%; inhibition of growth at 10 µM [36]: < 10%; inhibition of growth at 10 µM [37]: < 10%; inhibition of growth at 10 µM [38]: < 10%; inhibition of growth at 10 µM [39]: < 10%
